Measured values collected from several papers.
Protocols differ between the studies behind these lines.
Target: Tyrosine-protein kinase Fes/Fps (FES, Homo sapiens, UniProt P07332)

Structure (SMILES) | effect on | mode | method | concentration | endpoint | value
CC/C(=N\NC(=O)NCc1cccc(O)c1)c1ccc(O)c(C)c1O | enzyme activity | inhibitor | – | 0.1 µM | inhibition | 1.2%
O=C1NC(=O)c2cc(Nc3ccc(F)cc3)c(Nc3ccc(F)cc3)cc21 | cell-free assay | – | – | 0.5 µM | remaining signal | 99.5%
c1nc2c(Nc3ccc4c(c3)OCCO4)nc(Nc3ccc4c(c3)OCCO4)nc2[nH]1 | enzyme activity | inhibitor | – | 10 µM | activity vs control | 62%
Cc1ccc(C(=O)Nc2ccc(CN3CCN(C)CC3)c(C(F)(F)F)c2)cc1C#Cc1cnc2cccnn12 | enzyme activity | – | – | 23.5 nM | remaining activity | 100%
C=CC(=O)Nc1cc(Nc2nccc(Nc3cc(Cl)c(F)cc3C(C)(C)O)n2)c(OC)cc1N1CC[C@@H](N(C)C)C1 | enzyme activity | inhibitor | – | 1 µM | inhibition | 65%
Cc1ccc(C(=O)NCc2ccsc2)cc1C#Cc1cn(C(C)C)c2ncnc(N)c12 | enzyme activity | inhibitor | – | 1 µM | activity vs control | 93%
CC1=C(C#N)[C@@H](c2ccc3[nH]nc(C)c3c2)C(C#N)=C(c2ccc(Cl)cc2)N1 | cell-free assay | – | competition with immobilised ligand | 1 µM | remaining binding | 100%
CNCc1ccc(-c2cc(-c3nc(-c4ccc(S(=O)(=O)C(C)C)cc4)cnc3N)on2)cc1 | enzyme activity | inhibitor | – | 2 µM | inhibition | 0%
COc1ccc2c(O[C@@H]3C[C@H]4C(=O)N[C@]5(C(=O)O)CC5/C=C\CCCCC[C@H](NC(=O)OC5CCCC5)C(=O)N4C3)cc(-c3csc(NC(=O)C(C)C)n3)nc2c1C (some centres unmarked) | cell-free assay | – | competition with immobilised ligand | 1 µM | remaining binding | 100%
O=C(Nc1cnn(-c2csc(C(=O)NC3COC3)c2)c1)Nc1c(F)cccc1Cl | enzyme activity | inhibitor | – | 5 µM | remaining activity | 87.8%
CN(c1ccnc(CNc2nc(Nc3ccc4c(c3)CC(=O)N4)ncc2C(F)(F)F)n1)S(C)(=O)=O | cell-free assay | – | competition with immobilised ligand | 1 µM | remaining binding | 74%
Cc1cnc(NC2CCOCC2)nc1-n1cnc(C(=O)NC(CN)c2cc(F)cc(Cl)c2)c1 (centres unmarked) | enzyme activity | inhibitor | radiometric | 1 µM | remaining activity | 102%
Nc1ncnc2occ(-c3ccc(NC(=O)Nc4cc(C(F)(F)F)ccc4F)cc3)c12 | cell-free assay | inhibitor | – | 20 µM | remaining signal | 4.1%
C[C@@H]1CN(c2cc(-c3n[nH]c4ccc(OC5(C)CC5)cc34)ncn2)C[C@H](C)O1 | cell-free assay | – | competition with immobilised ligand | 0.1 µM | remaining binding | 87%
COc1cc(Cl)c(C(=O)N[C@@H](CN[C@H]2CC[C@@H](N)CC2)Cc2ccc(C#N)cc2)cc1-c1ccc(CN[C@H](C)c2ccc(C)cc2)o1 | enzyme activity | inhibitor | – | 1 µM | remaining activity | 94%
COc1ccc2c(c1)O[C@H](c1ccc(OC)c(OC)c1)C[C@@H]2NC(=O)C1(c2ccc3c(c2)OC(F)(F)O3)CC1 | cell-free assay | – | competition with immobilised ligand | 1 µM | remaining binding | 97%
COc1cc2ncnc(Nc3ccc(Oc4ccccc4)cc3C)c2cc1OC | enzyme activity | inhibitor | – | 1 µM | inhibition | 27%
N#CCCc1ccc2c(c1)-c1[nH]c3ccc([N+](=O)[O-])cc3c1CC(=O)N2 | cell-free assay | – | – | 0.5 µM | remaining signal | 37.9%
C[C@@H]1CN(c2cc(-c3nn(C)c4ccc(OC5(C)CC5)cc34)ncn2)C[C@H](C)O1 | cell-free assay | – | competition with immobilised ligand | 1 µM | remaining binding | 93%
CC(C)(C)c1nc2c(s1)c1nc(N)ncc1c1ccc(NS(=O)(=O)c3c(F)cccc3F)c(F)c12 | enzyme activity | inhibitor | radiometric | 1 µM | remaining activity | 93%
CCC(=O)N[C@@H]1CC[C@H](C(=O)N(C)c2ccc(-c3nc4ccccc4o3)cc2)C1 | cell-free assay | – | competition with immobilised ligand | 1 µM | remaining binding | 96%
CNC(=O)c1cc(Oc2ccc(NC(=O)Nc3ccc(Cl)c(C(F)(F)F)c3)cc2)ccn1 | cell-free assay | – | – | 0.5 µM | remaining signal | 104%
CCN(CC)c1ccc(C2=NNC(=O)CC2C)cc1[N+](=O)[O-] (centres unmarked) | enzyme activity | inhibitor | – | 10 µM | remaining activity | 103%
